The record followed here is ChEMBL document CHEMBL1133526, “Molecular simplification of 1,4-diazabicyclo[4.3.0]nonan-9-ones gives piperazine derivatives that maintain high nootropic activity” (2000).

Common to all, as to type: functional
For experiment [1], the species on record is Mus musculus. Nature of the experiment: Change in entry latency expressed as [(entry latency on day 2)-(entry latency on day 1)]. A digest of the protocol: (§1)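 Mouse passive avoidance test using a light/dark box. Entering the dark side drops the mouse 40 cm into 10 °C water. Training is on day 1 and retention 24 h later. Test drug is given sc 20 min before training, in saline or DMSO/H2O vehicle. […] Mice not entering within 60 s are excluded. Retention latency is capped at 120 s. Δ = day 2 − day 1 latency.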

In experiment [2] the test system is Mus musculus. The experiment can be described thus: Minimum effective dose administered subcutaneously in mouse, activity given with reference to piracetam. The settings on record: Mus musculus, sc; read-out: MED. A digest of the protocol:
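Mouse passive avoidance with scopolamine-induced amnesia (1.5 mg/kg ip after training; 40 cm fall into 10 °C water as punishment). Compounds are given sc in 1:10 dilution steps 20 min before training, in saline or DMSO/H2O. […] Piracetam is the ip reference.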

Experiment [3] has as its system Mus musculus. Nature of the experiment: Nootropic effect of the compound, when administered subcutaneously, on mouse passive Avoidance test, using Scopolamine as Amnesic drug on 1 st day.
Experiment [4] has as its system Mus musculus. Nature of the experiment: Nootropic effect of the compound, when administered subcutaneously, on mouse passive Avoidance test, using Scopolamine as Amnesic drug on 2 nd day; dose is limited by solubility problems. The essentials: as §1

Regarding `CC(=O)N1CCN(C(=O)c2ccccc2)CC1`, the “Change in entry latency” value in the experiment listed under Mus musculus [1] amounted to 107.7 s. In addition, the minimal effective dose with Mus musculus [2] was found to be 10 mg/kg. In addition, the Entry latency is 11.3 s with Mus musculus [3] and 119 s in the experiment on Mus musculus [4].
